Data on seven compounds can be found in PMC7445463 (Diabetologia, 2020).

Data set [1] deals with mouse and human primary PaSC and immortalized imPaSC. Briefly: Signalling and gene expression in pancreatic stellate cells. The class given is cell-based. The settings on record: Met 0.1-10 mM.
Data set [2] concerns diabetic patients with chronic heart failure. The class given is in vivo, human. The settings on record: metformin 2 g/day for 3 months.
Data set [3] has as its target T1, glucokinase (Homo sapiens, UniProt P35557).
T1 sequence (P35557 1-465): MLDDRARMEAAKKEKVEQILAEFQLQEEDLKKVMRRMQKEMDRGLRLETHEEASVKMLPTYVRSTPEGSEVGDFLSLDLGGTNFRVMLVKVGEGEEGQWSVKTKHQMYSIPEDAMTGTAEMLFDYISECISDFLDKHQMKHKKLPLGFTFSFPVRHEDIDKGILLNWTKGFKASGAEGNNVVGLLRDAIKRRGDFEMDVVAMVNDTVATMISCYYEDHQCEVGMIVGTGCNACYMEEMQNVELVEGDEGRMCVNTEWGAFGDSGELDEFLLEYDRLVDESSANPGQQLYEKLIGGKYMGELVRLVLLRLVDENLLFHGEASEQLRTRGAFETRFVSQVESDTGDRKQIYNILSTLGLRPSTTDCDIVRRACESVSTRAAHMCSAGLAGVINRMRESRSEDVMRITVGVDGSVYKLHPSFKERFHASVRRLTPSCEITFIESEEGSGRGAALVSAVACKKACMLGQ
The conditions noted are these: type 2 diabetes (n=190); cited from earlier work.

Data set [4] deals with T1, glucokinase. The data set is described as follows: Simplici-T1 Phase 1b/2 trial. The class given is in vivo.
Data set [5] relates to human heart. Briefly: Metformin uptake in the human heart by PET scanning. The class given is in vivo.
Data set [6] can be described thus: metformin vs placebo crossover in DM and chronic heart failure. The class given is in vivo, human. The settings on record: 2 g/day, 3 months vs placebo.
Data set [7] deals with patients with type 2 diabetes. The data set is described as follows: Network meta-analysis of antidiabetic medications on blood pressure. The arrangement: species or system human. The conditions noted are these: frequentist random-effects network meta-analysis, 192 studies.
Data set [8] in a line: 42-h fast crossover trial with or without metformin. The class given is in vivo, human. The settings on record: 1 g twice daily for a week.
Data set [9] relates to human hepatocytes (HepG2). Briefly: GDF15 and FGF21 expression in hepatocytes. In kind it is cell-based. The settings on record: 2 mM, up to 24-h.
A short description of data set [10]: Serum uteroglobin before and after metformin monotherapy. The class given is in vivo, human. The settings on record: after 12 months monotherapy; before 14.43±0.97; n=20.
Data set [11] is described as follows: Portal vein and arterialized lactate after oral metformin. In kind it is in vivo, human. The settings on record: 90 minutes after 1000 mg oral.
Data set [12] can be described thus: Intrajejunal metformin with or without bile exclusion or TCA, T2DM. The class given is in vivo, human. The conditions noted are these: 1 g intrajejunal; endogenous bile included.
Data set [13] is described as follows: Insulin icodec vs IGlar U100 26-week phase 2 trial. The class given is in vivo, human. An outline of the steps:
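Randomized, double-blind, double-dummy, treat-to-target phase 2 trial lasting 26 weeks. Participants were insulin-naïve adults with T2D and HbA1c 7.0-9.5% on metformin ± DPP4i, randomized 1:1 (n=247). Starting doses were 70 U once weekly or 10 U once daily, titrated weekly to a pre-breakfast SMBG target of 3.9-6.0 mmol/L. The primary endpoint was HbA1c change from baseline to week 26; FPG and mean weekly dose over the last two weeks were secondary.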

The conditions of data set [14]: stated as background; cited from earlier work.
The subject of data set [15] is individuals with type 2 diabetes. The data set is described as follows: insulin icodec PK/PD trial. The arrangement: species or system human. The settings on record: in vivo.
In data set [16] the test system is HG-CD34+ stem cells. The data set is described as follows: ROS production in CD34+ stem cells. In kind it is cell-based, human. The conditions noted are these: n=3.
Data set [17] has as its system individuals with obesity. In kind it is in vivo, human.
Data set [18] concerns human ventricular cardiac fibroblasts (HCF). Briefly: Human ventricular cardiac fibroblasts, mRNA expression by RT-qPCR. The class given is cell-based. The conditions noted are these: TGF-β treatment; p<0.01.

Where “and” joins values, the source holds several entries; their conditions need not be identical. Equal values may be shown once.

Take `CN(C)C(=N)N=C(N)N` [MET, metformin]: the “levels of yes-associated protein 1 (YAP)” value in [1] is given as “inhibited”. Also, in [2], the “cardiac functions as assessed by echocardiography and spiroergometry” value is given as “did not change”. In [2] (compared to placebo), the HbA1c entry is recorded as “reduced”.
As for `CCCO[C@H]1CC[C@H](N(C(=O)Nc2ncc(SCC(=O)O)s2)C2CCCCC2)CC1` [TTP399], the A1C vs placebo in data set [3] is on record as −0.9%. Also, in [4] (12 weeks), the “plasma β-hydroxybutyrate or urine ketones vs placebo” value is “no significant or clinically relevant increases” and the severe hypoglycemia result is “No incidents”. Besides, the “improvement of TIR 70-180 vs placebo” value in data set [4] (Part 1 (n=19)) was 12%. Moreover, the “A1C vs placebo, trial product estimand” value in data set [4] (Part 2 (n=85), 12 weeks) is -0.32% and -0.3%. Further, in data set [4] (Part 2, ITT), the “improvement of (daytime) TIR” value was 8%. The compound also registered a responders in data set [4] (Part 2, placebo 12%) of 42%.
As for `CN(C)C(=N)N=C(N)N` [metformin], the “metformin uptake in healthy human hearts” value in data set [5] is on record as “no uptake”. Besides, in [6], the “GLP-1 and peptide YY during meal test” value is on record as “increased”. Moreover, in data set [7], the “systolic blood pressure, mean difference compared to placebo” value is on record as -1.21 mmHg. Moreover, the “serum FGF21” value in data set [8] (without 146 ± 30) is reported as 156 ± 29 ng/mL. Also, the “serum GDF15” value in [8] (without 607 ± 89) was determined as 1004 ± 61 ng/mL. Moreover, in data set [9], the “increase of FGF21 mRNA” value turned out to be 12 fold and the “increase of GDF15 mRNA” value is on record as 4 fold. In addition, the serum uteroglobin in data set [10] was found to be 16.47 ± 1.33 ng/mL. The “increase of lactate concentration, arterialized blood” value in data set [11] is recorded as 2%. In [11] (n=8 cirrhotic participants), the “increase of lactate concentration, portal vein” value stood at 23%. Moreover, the “plasma glucose iAUC 0-180 min” value in data set [12] came out at 516 ± 46 mmol·min/L.
Regarding Insulin icodec, the “estimated treatment ratio of weekly dose vs IGlar U100” value in data set [13] (95% CI 0.69, 0.94) is listed as 0.81. Moreover, the “estimated treatment difference HbA1c vs IGlar U100” value in data set [13] (95% CI -0.38, 0.02) was -0.18%. In addition, in data set [13] (95% CI -0.66, 0.23), the “estimated treatment difference FPG vs IGlar U100” value is -0.22 mmol/L. Besides, the “estimated mean HbA1c at week 26” value in data set [13] (baseline 8.1 icodec, 8.0 IGlar U100) is 6.7%. Further, in [13] (in vivo), the “estimated mean FPG at week 26” value was 6.84 mmol/L and the “estimated mean weekly insulin dose, last two weeks” value was 229 U/week. Moreover, the “level 2 and 3 hypoglycaemia” value in data set [13] (on-treatment period) was 53 events per 100 patient years of exposure. Moreover, the “estimated mean change in HbA1c from baseline” value in [13] (week 26) was -1.33 %-points. The terminal half-life in data set [14] was ~ 196 hours.
As to insulin icodec, the “geometric mean half-life (t½)” value in [15] turned out to be 196 h.
Consider liraglutide, for which the “HG-induced production of ROS” value in [16] is recorded as “significant reduction”. Besides, the “change in heart rate during the 1-year treatment phase” value in data set [17] (liraglutide 3.0 mg/day, with or without exercise, PLA -0.7) was determined as 3.7 min⁻¹. Besides, in data set [17] (no group differences), the “systolic and diastolic BP during the 1-year treatment phase” value is “decreased”.
For the compound transforming growth factor beta [TGF-β], the “TNC expression in HCF” value in data set [18] is reported as “upregulated TNC expression”.
